The text below walks through data of ChEMBL document CHEMBL1130111, “The chemistry of pseudomonic acid. 18. Heterocyclic replacement of the alpha,beta-unsaturated ester: synthesis, molecular modeling, and antibacterial activity” (J Med Chem, 1997).

The target in assay [1] is T1, Isoleucine--tRNA ligase (Staphylococcus aureus, UniProt P41972).
T1 sequence (P41972 whole entry): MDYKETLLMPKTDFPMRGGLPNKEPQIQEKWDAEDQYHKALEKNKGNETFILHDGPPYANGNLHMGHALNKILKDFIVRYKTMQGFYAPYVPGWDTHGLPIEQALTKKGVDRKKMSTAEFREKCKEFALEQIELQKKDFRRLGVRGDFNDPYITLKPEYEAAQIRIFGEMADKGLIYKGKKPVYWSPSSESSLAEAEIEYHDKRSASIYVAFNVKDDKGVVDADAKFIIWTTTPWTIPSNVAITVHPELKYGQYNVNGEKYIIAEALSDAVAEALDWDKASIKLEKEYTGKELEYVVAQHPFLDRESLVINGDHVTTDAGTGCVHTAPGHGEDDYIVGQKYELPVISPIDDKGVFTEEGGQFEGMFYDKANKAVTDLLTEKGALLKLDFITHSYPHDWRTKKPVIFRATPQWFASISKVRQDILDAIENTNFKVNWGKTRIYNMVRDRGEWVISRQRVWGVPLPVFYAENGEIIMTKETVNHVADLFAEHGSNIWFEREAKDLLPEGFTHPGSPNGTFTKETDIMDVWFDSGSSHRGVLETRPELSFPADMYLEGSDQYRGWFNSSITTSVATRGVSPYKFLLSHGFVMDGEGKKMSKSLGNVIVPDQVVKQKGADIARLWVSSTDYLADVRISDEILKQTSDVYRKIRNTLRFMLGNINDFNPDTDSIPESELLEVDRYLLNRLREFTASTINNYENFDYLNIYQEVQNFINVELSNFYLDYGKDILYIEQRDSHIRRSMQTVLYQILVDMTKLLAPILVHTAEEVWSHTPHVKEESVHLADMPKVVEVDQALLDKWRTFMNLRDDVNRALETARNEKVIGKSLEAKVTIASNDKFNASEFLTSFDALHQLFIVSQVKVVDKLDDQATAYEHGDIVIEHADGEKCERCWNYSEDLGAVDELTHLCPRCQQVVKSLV
Nature of the assay: (§1) Inhibition concentration against Isoleucyl-tRNA synthetase from Staphylococcus aureus NCTC 6571. In outline: (§2)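 IRS extracted from S. aureus grown to late stationary phase in shake flasks (Nutrient Broth No. 2). Cells were sonicated with lysostaphin, DNase-treated, dialysed against 20 mM Tris-HCl pH 8 with 5 mM MgCl2 and 2 mM DTT, then ultracentrifuged. Compound was preincubated with enzyme 5 min. Charging of E. coli tRNA with 4.8 µM [U-14C]-isoleucine and 5 mg/mL ATP was run 10 min at 37 °C. IC50 taken as 50% inhibition of 14C-Ile incorporation.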

For a further assay, the system named is Staphylococcus aureus. Nature of the assay: minimum inhibitory concentration (MIC) against Staphylococcus aureus NCTC 6571. Type of assay: functional. In outline: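 Agar dilution MIC in blood agar base with 5% chocolated horse blood. Inoculum was an overnight nutrient broth culture, about 10^6 CFU per spot. Plates were incubated 18-24 h at 37 °C. MIC taken as the lowest concentration fully inhibiting growth.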

Assay [2] addresses T1, Isoleucine--tRNA ligase. Description: Inhibition concentration against isoleucyl tRNA synthetase from Staphylococcus aureus NCTC 6571. In outline:
as §2

Assay [3] addresses T2, Isoleucine--tRNA ligase (Staphylococcus aureus) (UniProt P41972).
T2 sequence (whole entry): T1 sequence (P41972 whole entry)
The description is as §1. The settings on record: concentration not given here. Summed up: as §2

Consider `C[C@H]([C@@H]1O[C@H]1C[C@H]1CO[C@@H](Cc2cc(-c3ccccc3)no2)[C@H](O)[C@@H]1O)[C@H](C)O`, for which half-maximal inhibition against Isoleucine--tRNA ligase [1] (IC50) was put at 13.1 nM. The compound further displayed an MIC in the assay on Staphylococcus aureus of 4 ug m1 l-1.

The compound `C[C@H]([C@@H]1O[C@H]1C[C@H]1CO[C@@H](Cn2nnc(-c3ccccc3)n2)[C@H](O)[C@@H]1O)[C@H](C)O` gave an IC50 at Isoleucine--tRNA ligase [1] of 8.9 nM. This compound gave an MIC with Staphylococcus aureus of 8 ug m1 l-1.

For `CCOC(=O)/C=C(\C)C[C@@H]1OC[C@H](C[C@@H]2O[C@H]2[C@@H](C)[C@H](C)O)[C@@H](O)[C@H]1O`, the IC50 against Isoleucine--tRNA ligase [1] was 2.95 nM. In addition, in the assay on Staphylococcus aureus, the MIC was 0.5 ug m1 l-1.

`C[C@H]([C@@H]1O[C@H]1C[C@H]1CO[C@@H](Cc2nc(-c3ccccc3)no2)[C@H](O)[C@@H]1O)[C@H](C)O` had an IC50 against Isoleucine--tRNA ligase [1] of 1.73 nM. In the assay with Staphylococcus aureus, this compound registered an MIC of 4 ug m1 l-1.

Compound `C[C@H]([C@@H]1O[C@H]1C[C@H]1CO[C@@H](Cc2csc(-c3ccccc3)n2)[C@H](O)[C@@H]1O)[C@H](C)O` showed an IC50 against Isoleucine--tRNA ligase [2] of 14.3 nM. The compound further displayed an MIC with Staphylococcus aureus of more than 64 ug m1 l-1.

Turning to `C[C@H]([C@@H]1O[C@H]1C[C@H]1CO[C@@H](Cc2ncc(-c3ccccc3)o2)[C@H](O)[C@@H]1O)[C@H](C)O`, the inhibition in assay [3] was 0%. The MIC against Staphylococcus aureus is given as more than 64 ug m1 l-1.

`C[C@H]([C@@H]1O[C@H]1C[C@H]1CO[C@@H](Cc2nnc(-c3ccccc3)o2)[C@H](O)[C@@H]1O)[C@H](C)O` had an IC50 against Isoleucine--tRNA ligase [1] of 5.19 nM. For the same compound, the MIC against Staphylococcus aureus was determined as 8 ug m1 l-1.

In the case of `C[C@H]([C@@H]1O[C@H]1C[C@H]1CO[C@@H](Cc2cnc(-c3ccccc3)o2)[C@H](O)[C@@H]1O)[C@H](C)O`, the midpoint of inhibition at Isoleucine--tRNA ligase [1], the IC50, lay at 4.71 nM. The same compound registered an MIC against Staphylococcus aureus of 2 ug m1 l-1.

`C[C@H]([C@@H]1O[C@H]1C[C@H]1CO[C@@H](Cc2cc(-c3ccccc3)on2)[C@H](O)[C@@H]1O)[C@H](C)O`: the inhibition in assay [3] was 17%. Also, in the assay on Staphylococcus aureus, the MIC was more than 64 ug m1 l-1.

Consider `C/C(=C\C(=O)OCCCCCCCCC(=O)O)C[C@@H]1OC[C@H](C[C@@H]2O[C@H]2[C@@H](C)[C@H](C)O)[C@@H](O)[C@H]1O` [MUPIROCIN], for which the IC50 against Isoleucine--tRNA ligase [1] was 1.7 nM. The compound further returned an MIC in the assay with Staphylococcus aureus of 0.13 ug m1 l-1.

As a reminder, the IC50 is the point on the concentration scale where inhibition reaches its midpoint. Low values mean inhibition by little substance, high ones a need for much substance. One may read the inhibition as the percentage by which the read-out fell short of the control. Lower therefore signals a response near the control.
